Experimental data from different studies.
Mode: inhibitor
CDK7 with cyclin H: Cyclin-dependent kinase 7, with cyclin H (CDK7, Homo sapiens, UniProt P50613)
CDK7: Cyclin-dependent kinase 7 (CDK7, Homo sapiens, UniProt P50613)

O=C(O)c1cc(O)c(O)c(O)c1  inhibition (CDK7 with cyclin H; enzyme activity; ADP detection; 10 µM): -3%
Cc1ccc(-n2nc(C(C)(C)C)cc2NC(=O)Nc2ccc(OCCN3CCOCC3)c3ccccc23)cc1  inhibition (CDK7; enzyme activity; 10 µM): 17%
Cn1cnc(Br)c1C1=CN(c2ncnc3[nH]cnc23)CCS1  inhibition (CDK7; enzyme activity; radiometric; 50 nM): 21.6%
COc1c2c(cc3oc(-c4ccccc4)cc(=O)c13)OCO2  inhibition (CDK7 with cyclin H; enzyme activity; ADP detection; 10 µM): 94.4%
C=CC(=O)Nc1cc(Nc2nccc(Nc3cc(Cl)c(F)cc3C(C)(C)O)n2)c(OC)cc1N1CC[C@@H](N(C)C)C1  inhibition (CDK7 with cyclin H; enzyme activity; 1 µM): 14%
c1ccc(CNc2nc(N3CCOc4ccccc43)nc3c2CCCC3)cc1  inhibition (CDK7; target engagement in cells; chemoproteomics; 20 mM): -1.7%
COc1cc(-c2cc(-c3ccc(N4CCNCC4)cc3)cnc2C)cc(OC)c1OC  inhibition (CDK7; enzyme activity; 1 µM): 2%
Cc1ccc(Nc2nccc(N(C)c3ccc4c(C)n(C)nc4c3)n2)cc1S(N)(=O)=O  inhibition (CDK7 with cyclin H; enzyme activity; 10 µM): 34%
COc1cccc2c(NCc3ccccc3)nc(-n3c(N)nc4ccccc43)nc12  inhibition (CDK7; target engagement in cells; chemoproteomics; 20 mM): 2.5%
COC1=C(OC)C(=O)C(C/C=C(\C)CC/C=C(\C)CC/C=C(\C)CC/C=C(\C)CC/C=C(\C)CC/C=C(\C)CC/C=C(\C)CC/C=C(\C)CC/C=C(\C)CCC=C(C)C)=C(C)C1=O  inhibition (CDK7 with cyclin H; enzyme activity; ADP detection; 10 µM): 6.6%
